What was measured:
[1] = molecular target: T1, 5-hydroxytryptamine receptor 1A (Homo sapiens, UniProt P08908); assay: Compound was tested for binding affinity against cloned human 5-hydroxytryptamine 1A receptor expressed in CHO-K1 cells.; format: cell-based
T1 sequence (P08908 whole entry): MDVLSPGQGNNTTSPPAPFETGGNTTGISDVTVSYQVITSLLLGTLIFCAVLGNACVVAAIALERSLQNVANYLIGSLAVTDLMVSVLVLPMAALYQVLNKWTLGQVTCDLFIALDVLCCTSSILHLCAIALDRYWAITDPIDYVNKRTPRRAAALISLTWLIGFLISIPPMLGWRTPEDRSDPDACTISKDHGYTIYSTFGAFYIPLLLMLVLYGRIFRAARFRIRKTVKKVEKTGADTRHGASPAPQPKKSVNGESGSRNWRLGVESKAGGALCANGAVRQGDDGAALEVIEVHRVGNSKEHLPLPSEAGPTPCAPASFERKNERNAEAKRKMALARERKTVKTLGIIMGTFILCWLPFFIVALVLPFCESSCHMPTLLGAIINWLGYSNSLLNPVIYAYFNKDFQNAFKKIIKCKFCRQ
How it was run: (§1)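 CHO cell membranes expressing cloned human 5-HT1A, 5-HT1Dα or 5-HT1Dβ receptors, or rat D2 receptors (20-60 µg protein). Buffers at pH 7.4: 50 mM Tris/5 mM MgCl2 (5-HT1A); the same with 0.1% ascorbic acid (5-HT1D); 20 mM HEPES/10 mM MgSO4 (D2). Nonspecific binding defined with lisuride, serotonin and haloperidol respectively. 11 concentrations in duplicate, 1 h at room temperature (5-HT1D protected from light), filtration.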

[2] = molecular target: T2, 5-hydroxytryptamine receptor 1D (Homo sapiens, UniProt P28221); assay: (§2) Compound was tested for binding affinity against cloned human 5-hydroxytryptamine 1D receptor alpha expressed in CHO-K1 cells.; format: cell-based; how it was run: as §1
Target sequence in this assay (P28221 whole entry): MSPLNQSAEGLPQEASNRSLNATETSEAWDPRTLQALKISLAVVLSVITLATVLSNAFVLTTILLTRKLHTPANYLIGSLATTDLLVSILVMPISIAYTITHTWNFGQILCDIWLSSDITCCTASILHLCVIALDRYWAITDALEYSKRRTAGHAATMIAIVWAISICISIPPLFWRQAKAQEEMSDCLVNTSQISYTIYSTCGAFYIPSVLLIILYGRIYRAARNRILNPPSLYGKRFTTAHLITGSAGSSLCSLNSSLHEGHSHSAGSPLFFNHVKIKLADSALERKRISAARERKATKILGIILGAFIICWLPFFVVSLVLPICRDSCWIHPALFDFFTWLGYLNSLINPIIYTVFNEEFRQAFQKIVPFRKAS

[3] = molecular target: T3, 5-hydroxytryptamine receptor 1B (Homo sapiens, UniProt P28222); assay: Compound was tested for binding affinity against human 5-hydroxytryptamine 1D receptor beta clones expressed in human embryonic kidney (HEK 293) cells line.; format: cell-based, HEK293
T3 sequence (P28222 whole entry): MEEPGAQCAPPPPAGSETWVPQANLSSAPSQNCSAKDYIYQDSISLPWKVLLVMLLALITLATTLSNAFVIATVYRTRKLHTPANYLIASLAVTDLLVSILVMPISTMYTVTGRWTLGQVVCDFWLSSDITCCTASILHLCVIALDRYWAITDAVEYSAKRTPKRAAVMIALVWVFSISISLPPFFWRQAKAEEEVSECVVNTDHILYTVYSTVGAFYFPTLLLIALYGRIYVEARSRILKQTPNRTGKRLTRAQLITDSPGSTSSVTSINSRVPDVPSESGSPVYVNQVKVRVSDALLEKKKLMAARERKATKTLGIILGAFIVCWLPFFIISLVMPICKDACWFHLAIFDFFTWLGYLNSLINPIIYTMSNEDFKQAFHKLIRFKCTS
How it was run: (§3)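 HEK 293 microsomal membranes expressing human 5-HT1Dα or 5-HT1Dβ, in 50 mM Tris-HCl buffer with 4 mM CaCl2, 0.1% ascorbic acid, pargyline and leupeptine. [3H]-5-HT (final 0.01-150 nM) incubated with membranes and displacer for 30 min at 25 °C. Glass-fibre filtration, then scintillation counting. Nonspecific binding taken with 10^-5 M 5-HT. Nonlinear least-squares fitting (EBDA/LIGAND); mean ± SEM, n=3.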

[4] = molecular target: T2, 5-hydroxytryptamine receptor 1D; assay: as §2; format: cell-based; remark: listed apart in the source
How it was run: as §1, with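 “protein). Radioligands: [3H]-8-OH-DPAT (5-HT1A), [3H]-5-HT (5-HT1D), [3H]U-86170 (D2).” for “protein).”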

[5] = molecular target: T2, 5-hydroxytryptamine receptor 1D; assay: Compound was tested for binding affinity against human 5-hydroxytryptamine 1D receptor alpha clones expressed in human embryonic kidney (HEK 293) cells line.; format: cell-based, HEK293; how it was run: as §3
Target sequence in this assay (P28221 whole entry): as the sequence (P28221 whole entry) above

[6] = Distribution coefficient (LogD) of compound reported; format: physicochemical; details: octanol/water
How it was run: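 log D calculated with Pallas version 1.2.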

[7] = molecular target: D(2) dopamine receptor (Rattus norvegicus, UniProt P61169); assay: Binding affinity for rat dopamine D2 receptor expressed in CHO-K1 cells; format: cell-based
D(2) dopamine receptor, sequence (P61169 whole entry): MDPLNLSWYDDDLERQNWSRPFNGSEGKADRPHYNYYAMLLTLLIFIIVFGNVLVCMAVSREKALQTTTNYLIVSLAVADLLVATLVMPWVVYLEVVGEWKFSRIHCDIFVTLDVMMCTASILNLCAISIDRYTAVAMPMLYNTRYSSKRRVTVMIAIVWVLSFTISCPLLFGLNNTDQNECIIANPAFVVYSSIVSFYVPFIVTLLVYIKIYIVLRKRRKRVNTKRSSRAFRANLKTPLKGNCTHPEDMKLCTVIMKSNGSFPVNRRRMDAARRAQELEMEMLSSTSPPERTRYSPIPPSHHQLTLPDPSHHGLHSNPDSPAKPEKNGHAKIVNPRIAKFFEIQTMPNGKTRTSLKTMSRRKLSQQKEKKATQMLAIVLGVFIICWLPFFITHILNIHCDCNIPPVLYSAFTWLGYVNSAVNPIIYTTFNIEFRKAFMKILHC
How it was run: as §1, with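 “protein). Radioligands: [3H]-8-OH-DPAT (5-HT1A), [3H]-5-HT (5-HT1D), [3H]U-86170 (D2).” for “protein).”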

[8] = molecular target: T2, 5-hydroxytryptamine receptor 1D; assay: Ratio of receptor binding affinities of 5-hydroxytryptamine 1D receptor alpha vs 5-hydroxytryptamine 1D receptor beta
Target sequence in this assay (P28221 whole entry): as the sequence (P28221 whole entry) above

[9] = molecular target: T3, 5-hydroxytryptamine receptor 1B; assay: Compound was tested for binding affinity against cloned human 5-hydroxytryptamine 1D receptor beta expressed in CHO-K1 cells.; format: cell-based
[10] = system: Cavia porcellus; assay: Effect of 50(umol/kg, sc) compound on guinea pig rectal temperature (Hypothermia); format: functional
How it was run: (§4)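 Male guinea pigs housed individually at least 1 h before testing, groups of five. Compound given sc in 0.25% methylcellulose (equimolar citric acid for free bases), 5 mL/kg. Rectal probe inserted 3-4 cm; temperature read before dosing and at 60 min. Reported as change from the 0 min value, mean ± SEM (n=4-5).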

[11] = system: Cavia porcellus; assay: The level of 5-HIAA (hypothalamus) measured by means of HPCL with electrochemical detection methods at 50(umol/kg, sc); format: functional
How it was run: (§5)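 Male Dunkin-Hartley guinea pigs dosed sc in 0.25% methylcellulose (citric acid added for free bases), 5 mL/kg. Decapitated 60 min after dosing; prefrontal cortex and hypothalamus dissected on ice and stored at -80 °C. 5-HT and 5-HIAA measured by HPLC-electrochemical detection. Expressed as % of vehicle controls, mean ± SEM (n=4-5); ANOVA with Fisher's PLSD.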

[12] = system: Cavia porcellus; assay: Effect of 12.5 (umol/kg, sc) compound on guinea pig rectal temperature (Hypothermia); format: functional; how it was run: as §4
[13] = system: Cavia porcellus; assay: The level of 5-HIAA (hypothalamus) measured by means of HPCL with electrochemical detection methods at 12.5 (umol/kg, sc); format: functional; how it was run: as §5
[14] = system: Cavia porcellus; assay: The level of 5-HIAA (prefrontal cortex) measured by means of HPCL with electrochemical detection methods at 50(umol/kg, sc); format: functional; how it was run: as §5
[15] = system: Cavia porcellus; assay: The level of 5-HIAA(prefrontal cortex) measured by means of HPCL with electrochemical detection methods at 12.5 (umol/kg, sc); format: functional; how it was run: as §5
[16] = system: Cavia porcellus; assay: The level of 5-HT (hypothalamus) measured by means of HPCL with electrochemical detection methods at 50(umol/kg, sc); format: functional; how it was run: as §5
[17] = system: Cavia porcellus; assay: The level of 5-HT (hypothalamus) measured by means of HPCL with electrochemical detection methods at 12.5 (umol/kg, sc); format: functional; how it was run: as §5
[18] = system: Cavia porcellus; assay: The level of 5-HT (prefrontal cortex) measured by means of HPCL with electrochemical detection methods at 12.5 (umol/kg, sc); format: functional; how it was run: as §5
[19] = system: Cavia porcellus; assay: The level of 5-HT (prefrontal cortex) measured by means of HPCL with electrochemical detection methods at 50(umol/kg, sc); format: functional; how it was run: as §5
[20] = system: Rattus norvegicus; assay: 5-HTP accumulation in Rat brain accumbens when Reserpine given 24 hr before decapitation & 45 & 30 min before 10 umol/kg test drug; format: functional
How it was run: (§6)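 Rats reserpinized (5 mg/kg ip) 24 h before test compound (10 µmol/kg sc in saline, 1.0 mL/kg). NSD 1015 (100 mg/kg) given 15 min after test compound; decapitation 30 min later. Regions stored at -70 °C, homogenized in TCA, supernatant analysed by HPLC-electrochemical detection. Output is 5-HTP in µg/g wet tissue, mean ± SEM (striatum n=8, others n=4); one-way ANOVA with post hoc t-test.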

[21] = system: Rattus norvegicus; assay: 5-HTP accumulation in Rat brain frontal cortex when Reserpine given 24 hr before decapitation & 45 & 30 min before 10 umol/kg test drug; format: functional; how it was run: as §6
[22] = system: Rattus norvegicus; assay: 5-HTP accumulation in Rat brain hippocampus when Reserpine given 24 hr before decapitation & 45 & 30 min before 10 umol/kg test drug; format: functional; how it was run: as §6
[23] = system: Rattus norvegicus; assay: 5-HTP accumulation in Rat brain striatum when Reserpine given 24 hr before decapitation & 45 & 30 min before 10 umol/kg test drug; format: functional; how it was run: as §6
[24] = system: Cavia porcellus; assay: Effect of 6.250 (umol/kg, sc) compound on guinea pig rectal temperature (Hypothermia); format: functional; how it was run: as §4
[25] = system: Cavia porcellus; assay: The level of 5-HIAA (hypothalamus) measured by means of HPCL with electrochemical detection methods at 6.250 (umol/kg, sc); format: functional; how it was run: as §5
[26] = system: Cavia porcellus; assay: The level of 5-HIAA (prefrontal cortex) measured by means of HPCL with electrochemical detection methods at 6.250 (umol/kg, sc); format: functional; how it was run: as §5
[27] = system: Cavia porcellus; assay: The level of 5-HT (prefrontal cortex) measured by means of HPCL with electrochemical detection methods at 6.250 (umol/kg, sc); format: functional; how it was run: as §5
[28] = molecular target: T3, 5-hydroxytryptamine receptor 1B; assay: Compound was tested for binding affinity against cloned human 5-HT1D beta receptor expressed in CHO-K1 cells.; format: cell-based
How it was run: as §1, with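 “protein). Radioligands: [3H]-8-OH-DPAT (5-HT1A), [3H]-5-HT (5-HT1D), [3H]U-86170 (D2).” for “protein).”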

[29] = molecular target: T2, 5-hydroxytryptamine receptor 1D; assay: Displacement of [3H]-5-HT from human 5-hydroxytryptamine 1D receptor alpha expressed in HEK 293 cells; format: cell-based, HEK293; how it was run: as §3
Target sequence in this assay (P28221 whole entry): as above

Structure (SMILES)	Ki [1] [nM]	Ki [2] [nM]	IC50 [3] [nM]	IC50 [5] [nM]	logD [6]	Ki [7] [nM]	Ratio [8]	IC50 [29] [nM]	IC50 [4] [nM]	other results
CCN(CC)CCc1c[nH]c2ccc(OS(=O)(=O)C(F)(F)F)cc12	27	12	530	21	1.31	637	14.3	–	–	Ki [4]: 171 nM
CN(C)CCc1c[nH]c2ccc(OS(=O)(=O)C(F)(F)F)cc12	40	3.2	98	8.4	1.41	538	10	–	–	Ki [9]: 32 nM; Others [10]: -1.72; Others [11]: 54%; Others [12]: -1.7; Others [13]: 66%; Others [14]: 46%; Others [15]: 59%; Others [16]: 123%; Others [17]: 97%; Others [18]: 104%; Others [19]: 129%; 5-HTP accumulation [20]: 0.4 µg/g; Accumulation [20]: 81.6%; 5-HTP accumulation [21]: 0.37 µg/g; Accumulation [21]: 78.8%; 5-HTP accumulation [22]: 0.28 µg/g; Accumulation [22]: 100%; 5-HTP accumulation [23]: 0.28 µg/g; Accumulation [23]: 75.7%
CCCN(CCC)C1CCc2cccc(O)c2C1 (configuration not stated) [8-OH-DPAT]	–	–	–	–	–	–	–	–	–	Others [24]: 0.22; Others [25]: 37%; Others [26]: 34%; Others [27]: 126%
CCCN(CCC)CCc1c[nH]c2ccc(OS(=O)(=O)C(F)(F)F)cc12	23	190	660	170	2.21	502	1.3	–	–	Ki [28]: 246 nM
CCN(CC)CCc1c[nH]c2ccc(OCc3ccccc3)cc12	–	–	–	–	2.18	–	–	110	110	–
CCN(CC)CCc1c[nH]c2ccc(O)cc12	–	–	–	–	0.28	–	–	77	77	–

— ChEMBL document CHEMBL1129409, “5-HT1D receptor agonist properties of novel 2-[5-[[(trifluoromethyl)sulfonyl]oxy]indolyl]ethylamines and their use as synthetic intermediates” (J Med Chem, 1996)
